Active and inactive are the calls of the source. No cut-off for these calls is given here.
Legend:
Candida albicans = test: Antifungal activity against Candida albicans SKF 2270 assessed as growth inhibition by agar dilution method; type: functional
Cryptococcus neoformans = test: Antifungal activity against Cryptococcus neoformans 103 assessed as growth inhibition by agar dilution method; type: functional
[1] = system: Trichophyton mentagrophytes; test: Antifungal activity against Trichophyton mentagrophytes A-280 USPHS assessed as growth inhibition by agar dilution method; type: functional
Trichophyton rubrum = test: Antifungal activity against Trichophyton rubrum 252 CSTM assessed as growth inhibition by agar dilution method; type: functional
Microsporum canis = test: Antifungal activity against Microsporum canis VM-200 USPHS assessed as growth inhibition by agar dilution method; type: functional
Nannizzia gypsea = test: Antifungal activity against Microsporum gypseum 153 CSTM assessed as growth inhibition by agar dilution method; type: functional
Histoplasma capsulatum = test: Antifungal activity against Histoplasma capsulatum RNSH Hi-70 1/2 assessed as growth inhibition by agar dilution method; type: functional
[2] = system: Nippostrongylus brasiliensis; test: Anthelmintic activity against larvae stage of Nippostrongylus brasiliensis infected in rat assessed as decrease in worm load at 250 mg/kg, po administered on day 8 post infection; type: functional, organism-based; design: dose 250 mg/kg
Method in brief: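 Young male rats (25–30 g, University of Freiburg strain), 3 per compound, infected with 500 infective larvae; single 250 mg/kg oral dose on day 8. Worm loads of treated and control groups compared; 90% deparasitization taken as active. Whitlock–Bliss technique as modified by Steward.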

Rodentolepis nana = test: Anthelmintic activity against viable ova stage of Hymenolepis nana infected in rat assessed as decrease in intestinal worm load at 250 mg/kg, po measured on day 3; type: functional, organism-based; design: dose 250 mg/kg
Method in brief: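 Young male rats (25–30 g, University of Freiburg strain) infected with 200 viable ova, then given a single 250 mg/kg oral dose. Worms from each rat's small intestine collected and scored on day 3. A mean score of 0–10% of control taken as active.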

[3] = Acute toxicity in ip dosed mouse; type: organism-based; conditions: in vivo
Method in brief: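 Mice dosed intraperitoneally; LD50 determined.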

Staphylococcus aureus = test: Antibacterial activity against Staphylococcus aureus ATCC 6538 assessed as growth inhibition after 24 hrs by dilution tube method; type: functional; conditions: ATCC 6538, 24 h
Method in brief: (§1)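 Broth tube dilution in Tryptone Soya Broth, duplicate tubes at each concentration. MIC (μg/ml) was the highest dilution preventing visible growth. Nitrofurantoin run under the same conditions.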

Enterococcus faecalis = test: Antibacterial activity against Streptococcus faecalis ATCC 10541 assessed as growth inhibition after 24 hrs by dilution tube method; type: functional; conditions: ATCC 10541, 24 h; method in brief: as §1
Pseudomonas aeruginosa = test: Antibacterial activity against Pseudomonas aeruginosa ATCC 10145 assessed as growth inhibition after 24 hrs by dilution tube method; type: functional; conditions: ATCC 10145, 24 h; method in brief: as §1
Klebsiella pneumoniae = test: Antibacterial activity against Klebsiella pneumoniae ATCC 10031 assessed as growth inhibition after 24 hrs by dilution tube method; type: functional; conditions: ATCC 10031, 24 h; method in brief: as §1
Salmonella typhi = test: Antibacterial activity against Salmonella typhi 115 assessed as growth inhibition after 24 hrs by dilution tube method; type: functional, Salmonella enterica subsp. enterica serovar Typhi; conditions: Salmonella enterica, 115, 24 h
Method in brief: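 Dilution tube method in Tryptone Soya Broth; MIC (μg/ml) taken as highest dilution preventing visible growth; duplicates at every concentration; nitrofurantoin reference run under same conditions.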

[4] = system: Agrobacterium tumefaciens; test: Antibacterial activity against Agrobacterium tumefaciens NRRL B-36 assessed as growth inhibition after 24 hrs by dilution tube method; type: functional; conditions: NRRL B-36, 24 h; method in brief: as §1
Escherichia coli = test: Antibacterial activity against Escherichia coli 114 assessed as growth inhibition after 24 hrs by dilution tube method; type: functional; conditions: Escherichia coli, 114, 24 h; method in brief: as §1
[5] = system: Mycobacterium tuberculosis; test: Antibacterial activity against Mycobacterium tuberculosis H37Rv assessed as growth inhibition by serial dilution method; type: functional
Method in brief: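 M. tuberculosis H37Rv maintained on Lowenstein–Jensen medium; tested in Youman's medium by serial dilution.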

| Structure (SMILES) | MIC (Candida albicans) [µg/mL] | MIC (Cryptococcus neoformans) [µg/mL] | MIC [1] [µg/mL] | MIC (Trichophyton rubrum) [µg/mL] | MIC (Microsporum canis) [µg/mL] | MIC (Nannizzia gypsea) [µg/mL] | MIC (Histoplasma capsulatum) [µg/mL] | Activity [2] | Activity (Rodentolepis nana) | LD50 [3] [mg/kg] | MIC (Staphylococcus aureus) [µg/mL] | MIC (Enterococcus faecalis) [µg/mL] | MIC (Pseudomonas aeruginosa) [µg/mL] | MIC (Klebsiella pneumoniae) [µg/mL] | MIC (Salmonella typhi) [µg/mL] | MIC [4] [µg/mL] | MIC (Escherichia coli) [µg/mL] | MIC [5] [µg/mL] |
| --- | --- | --- | --- | --- | --- | --- | --- | --- | --- | --- | --- | --- | --- | --- | --- | --- | --- | --- |
| Cc1cc(OCCCC[N+](C)(C)Cc2ccc([N+](=O)[O-])o2)c(C(C)C)cc1Cl.[Br-] | > 200 | 25 | > 200 | > 200 | > 200 | > 200 | > 200 | inactive | inactive | 75 | 7.5 | 25 | 1.5 | 5 | > 200 | 25 | > 200 | 10 |
| Cc1cc(OCCCCC[N+](C)(C)Cc2ccc(Br)o2)c(C(C)C)cc1Cl.[Br-] | > 200 | 10 | 100 | > 200 | 100 | > 200 | 100 | inactive | inactive | 37.5 | 2.5 | 5 | 2.5 | 2.5 | 50 | 10 | 100 | 10 |
| C[N+](C)(CCCCCCOc1c(Br)cc(Br)cc1Br)Cc1ccc([N+](=O)[O-])o1.[Br-] | > 200 | 100 | > 200 | 100 | 100 | 100 | 25 | inactive | inactive | 75 | 10 | 25 | 2.5 | 5 | 100 | 25 | 200 | 10 |
| C[N+](C)(CCCCCCOc1c(Br)cc(Br)cc1Br)Cc1ccc(Br)o1.[Br-] | > 200 | 25 | > 200 | > 200 | 100 | > 200 | 25 | inactive | inactive | 25 | 2 | 5 | 1.5 | 1.5 | 50 | 7.5 | 100 | 10 |
| Cc1cc(OCCC[N+](C)(C)Cc2ccc([N+](=O)[O-])o2)c(C(C)C)cc1Cl.[Br-] | > 200 | > 200 | > 200 | > 200 | > 200 | > 200 | > 200 |  |  |  | 25 | 25 | 2 | 5 | 100 | 25 | > 200 | > 200 |
| C[N+](C)(CCCCOc1c(Br)cc(Br)cc1Br)Cc1ccc(Br)o1.[Br-] | > 200 | 25 | > 200 | > 200 | > 200 | > 200 | 50 | inactive | inactive | 37.5 | 5 | 25 | 5 | 7.5 | 100 | 50 | > 200 | 50 |
| Cc1cc(OCCCCCCCCCCCCCC[N+](C)(C)Cc2ccc(Br)o2)c(C(C)C)cc1Cl.Cc1ccc(S(=O)(=O)[O-])cc1 | > 200 | > 200 | > 200 | > 200 | > 200 | > 200 | > 200 |  |  |  | > 200 | > 200 | 200 | 200 | > 200 | > 200 | > 200 | > 200 |
| Cc1ccc(C[N+](C)(C)CCCCCCOc2c(Br)cc(Br)cc2Br)o1.[Br-] | > 200 | 10 | > 200 | > 200 | > 200 | > 200 | 75 |  |  |  | 5 | 7.5 | 2.5 | 5 | 75 | 25 | > 200 | 10 |

From ChEMBL document CHEMBL3244174, “Synthesis and biological activity of some new furan quaternary salts” (J Med Chem, 1977)
